This is a sample that favours compounds with a hit; in the whole collection about 2.6% have one here.
NadD inh – blocks S. aureus nicotinate mononucleotide adenylyltransferase; AID 602399; purified NadD enzyme, colorimetric absorbance read-out; inhibition, % at 20 µM; 360,000 tested, 0.78% active; in the data active means inhibition above about 26%
rCAG binder – r(CAG) repeat RNA binding | 370,000 tested, 1.3% active | TO-PRO-1 dye displacement fluorescence | inhibition, % at 3 µM | AID 651821;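 active means inhibition above the plate cutoff, the mean of all test compounds on that plate plus 3 SD, cut at about 35% in these data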;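 further: higher means more dye released from RNA so lower well fluorescence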
core dimer inh – blocks dimerization of HCV core protein; TR-FRET GST/Flag-core106 dimerization, 1536-well; inhibition, % at 5 µM; 300,000 tested, 0.33% active;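 active means inhibition above the mean of all tested compounds plus 3 SD, set per screening campaign, cut at about 45% in these data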
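Assay system: GST-tagged and Flag-tagged HCV core protein residues 1-106 / Times: compound-protein-antibody incubation 4 h at 22.5 °C / Signal: time-resolved FRET, ex 340 nm, em 617 and 671 nm / Evaluation: % inhibition based on acceptor/donor emission ratio / Benchmarks: wells lacking GST-core106 and wells with excess unlabelled core106 / Repeats: singlicate, one well per compound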
ABHD5 PLIN5 PPI – ABHD5-PLIN5 protein interaction inhibition | Q00G26+Q8WTS1 | Split G. princeps luciferase complementation, luminescence, 4 h | inhibition, % at 4 µM | 360,000 tested, 0.78% active;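 active means inhibition above the mean inhibition across every tested compound plus 3 SD, cut at about 22% in these data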
Target sequence (Q00G26 whole entry, looked up): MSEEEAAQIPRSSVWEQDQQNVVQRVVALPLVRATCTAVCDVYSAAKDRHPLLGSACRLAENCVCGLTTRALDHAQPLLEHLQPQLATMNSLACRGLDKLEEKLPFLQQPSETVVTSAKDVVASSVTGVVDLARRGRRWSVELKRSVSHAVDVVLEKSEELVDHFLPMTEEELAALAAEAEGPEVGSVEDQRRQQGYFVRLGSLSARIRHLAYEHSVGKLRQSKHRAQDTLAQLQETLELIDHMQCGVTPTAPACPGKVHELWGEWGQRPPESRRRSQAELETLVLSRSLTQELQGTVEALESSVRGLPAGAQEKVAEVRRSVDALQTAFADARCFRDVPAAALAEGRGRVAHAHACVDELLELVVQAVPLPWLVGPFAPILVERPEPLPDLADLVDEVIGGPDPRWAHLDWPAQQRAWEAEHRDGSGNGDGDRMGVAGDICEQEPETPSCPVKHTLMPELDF
Target sequence (Q8WTS1 whole entry, looked up): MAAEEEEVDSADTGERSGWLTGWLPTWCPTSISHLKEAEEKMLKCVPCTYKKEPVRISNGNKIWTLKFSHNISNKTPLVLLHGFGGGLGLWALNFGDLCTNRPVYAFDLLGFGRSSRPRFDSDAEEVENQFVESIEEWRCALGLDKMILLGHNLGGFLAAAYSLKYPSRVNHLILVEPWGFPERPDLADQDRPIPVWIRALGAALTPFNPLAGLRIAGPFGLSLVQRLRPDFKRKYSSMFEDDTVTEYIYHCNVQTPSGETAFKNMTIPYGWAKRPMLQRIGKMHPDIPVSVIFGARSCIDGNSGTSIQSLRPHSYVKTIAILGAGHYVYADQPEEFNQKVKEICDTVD
Each line names hits and unclear results; the compound was inactive in the other large screens; ! = a repeat was not active.

Cc1nc2c(C(=O)NCc3ccc4c(c3)OCO4)c[nH]n2c(=O)c1Cl	rCAG binder 55.1
Cc1ccc(N2C(=O)[C@@H]3[C@H](C2=O)C2CCCN2[C@@H]3C(=O)c2ccccc2)cc1 (some centres undefined)	core dimer inh 58
Cn1nc(-c2ccc(Cl)cc2)nc2c(=O)n(C)c(=O)nc1-2	core dimer inh 68 (no result: NadD inh, rCAG binder, ABHD5 PLIN5 PPI)
Cc1ccc(NC(=O)CN2C(=O)S/C(=C\c3ccc(-c4cccc(C(=O)O)c4C)o3)C2=O)cc1C	NadD inh 34.8 (no result: core dimer inh)
COCCCN1C(=O)[C@H](CC(=O)NCC23CC4CC(CC(C4)C2)C3)[C@]2(C(=O)OC)CCCCC=C12	none (no result: NadD inh, core dimer inh, ABHD5 PLIN5 PPI)
CCCS(=O)(=O)c1nnnn1-c1cccc(OC)c1	ABHD5 PLIN5 PPI 42.8 (no result: rCAG binder)
CCC1=Nc2cc(C(=O)NCc3ccco3)ccc2Sc2ccc(Cl)cc21	core dimer inh 59
O=C(NCc1ccc(C(=O)NCC2CCCO2)cc1)c1cccc(Br)c1 (centres undefined)	none (no result: NadD inh, core dimer inh, ABHD5 PLIN5 PPI)
Oc1ccc(C=Nc2cccc3ncccc23)c(O)c1	none
C=CCn1c(COc2ccccc2)nnc1SCC(=O)c1ccc(-c2ccccc2)cc1	none (no result: NadD inh, core dimer inh, ABHD5 PLIN5 PPI)
Cc1cc(C(=O)CSc2nn3c(=O)c(C(C)(C)C)nnc3s2)c(C)n1-c1ccc(F)cc1	core dimer inh 49
COc1ccc(-c2nnc(SCC(=O)N/N=C(\C)c3ccc(-c4ccccc4)cc3)n2-c2ccc(C)cc2)cc1	none (no result: NadD inh, core dimer inh, ABHD5 PLIN5 PPI)
COc1ccc(N2CCN(C(=O)c3ccc4c(c3)NC(=O)C(CSCc3c(F)cccc3Cl)N4)CC2)cc1 (centres undefined)	core dimer inh 67 (no result: NadD inh, rCAG binder, ABHD5 PLIN5 PPI)
COc1ccc([N+](=O)[O-])cc1C1NN=C(c2ccccc2O)S1 (centres undefined)	NadD inh 34.8
CCOC(=O)COc1ccc(/C=C2/C(=O)NN(c3ccc(F)cc3)C2=O)cc1OC	none
O=S(=O)(NCc1cn(Cc2ccccc2)nn1)c1ccccc1Br	none (no result: NadD inh, core dimer inh, ABHD5 PLIN5 PPI)
CC(NC(=O)CSc1nc2sc3c(c2c(=O)n1-c1ccccc1)CCCC3)c1ccccc1 (centres undefined)	NadD inh 33
CC(/C=N/NC(=O)CSc1nnc(SCc2ccccc2)s1)=C\c1ccco1	core dimer inh 48
CN(Cc1cc(Cl)cc(Cl)c1)CC(C(=O)c1ccccc1)c1ccccc1 (centres undefined)	none (no result: core dimer inh)
Cc1cc(C)cc(C(=O)OCCCN(C)C2CN(Cc3cn(Cc4ccccc4F)nn3)S(=O)(=O)C2)c1 (centres undefined)	none (no result: NadD inh, core dimer inh, ABHD5 PLIN5 PPI)
O=C1C=C(c2c(O)ccc3ccccc23)c2ccccc2C1=O	ABHD5 PLIN5 PPI 91 (no result: core dimer inh)
Cc1cccc(C)c1NC(=O)CSc1nnc(-c2ccco2)c(-c2ccco2)n1	NadD inh 32.3, core dimer inh 72.2, ABHD5 PLIN5 PPI 22.6 (no result: rCAG binder)
COc1ccc(CNC[C@@H](CCCCN(C)Cc2ccc(OC)cc2)N2C[C@H](c3ccccc3)N(CCc3ccc(Cl)c(Cl)c3)C(=O)C2=O)cc1	ABHD5 PLIN5 PPI 31.6 (no result: rCAG binder)
CSc1ccc(C2=C/C(=C3/SC(=S)NC3=O)c3ccccc3O2)cc1	NadD inh 38 (no result: core dimer inh)
COc1cc(NS(=O)(=O)c2ccc(N/C=C\C(=O)c3ccc(C)cc3)cc2)nc(OC)n1	none
O=C(CN1C(=O)S/C(=C\c2ccc(-c3cc(C(=O)O)ccc3Cl)o2)C1=O)Nc1ccc2c(c1)OCO2	NadD inh 53.4, rCAG binder 48.9 (no result: core dimer inh)
CCN(C(=O)CN1C(=O)S/C(=C\c2ccc(F)cc2)C1=O)C1CCS(=O)(=O)C1 (centres undefined)	ABHD5 PLIN5 PPI 23
O=C(N/N=C/c1c[nH]c2ccccc12)c1cc(-c2ccccc2)n[nH]1	none
O=C1C2CC=C(Cl)CC2C(=O)N1CN(Cc1ccco1)CN1C(=O)C2CC=C(Cl)CC2C1=O (centres undefined)	core dimer inh 80
COc1ccc(N2CCN(C(=O)c3ccc4c(c3)NC(=O)C(CSCc3ccc(C)cc3)N4)CC2)cc1 (centres undefined)	core dimer inh 64 (no result: NadD inh, rCAG binder, ABHD5 PLIN5 PPI)
O=C(NCc1ccco1)c1ccc(S(=O)(=O)N2CCOCC2)cc1	core dimer inh 48
O=C(NNC(=O)c1cc2cc3ccccc3nc2s1)c1ccc(F)cc1	none
O=C(N/N=C/c1coc2ccccc2c1=O)c1ccccc1	none
Cc1ccc(CCNC(=O)c2nnc(CS(=O)(=O)c3ccccc3)o2)cc1	none
COCCCn1c(-c2cccc(Cl)c2)nc2c1c(=O)[nH]c(=O)n2Cc1ccccc1	none
COC(=O)[C@]12C[C@H](CC(=O)NCc3cccc4ccccc34)C(=O)N(CCC3=CCCCC3)C1=C[C@H](COCc1ccccc1)O[C@@H]2C	none (no result: NadD inh, core dimer inh, ABHD5 PLIN5 PPI)
Cc1ccc(-c2cc(C(=O)N3CCN(c4ccc(F)cc4)CC3)c3ccccc3n2)o1	core dimer inh 49
COc1ccc([N+](=O)[O-])cc1NC(=O)CSc1nccc(C)n1	core dimer inh 51
COc1ccc(-c2cc(C(F)(F)F)n3ncc(C(=O)NCc4ccco4)c3n2)cc1	ABHD5 PLIN5 PPI 22.9
C[C@@H]1CN([C@H](C)CO)C(=O)CCCn2cc(nn2)CO[C@H]1CN(C)C(=O)Nc1ccc2c(c1)OCCO2	none (no result: core dimer inh)
CC(=O)Nc1ccc(C(=O)Nc2nc(-c3ccccn3)cs2)cc1	none
Cc1ccccc1NC(=S)NCc1ccc2c(c1)cc(C)n2C	none
Cc1ccccc1-c1ccc2c(c1)[C@@H]1C[C@H](N(C)C(=O)Nc3ccccc3)[C@H]([C@H](C)O)CN1CC2	none (no result: NadD inh, core dimer inh, ABHD5 PLIN5 PPI)
CCN(C[C@H]1[C@@H](c2ccc(C3=CCCC3)cc2)[C@H](CO)N1C(=O)c1cccnc1)S(=O)(=O)c1ccccc1[N+](=O)[O-]	none (no result: NadD inh, core dimer inh, ABHD5 PLIN5 PPI)
CCOc1cc(C2Nc3cccc4cccc(c34)N2)ccc1O	NadD inh 30 (no result: rCAG binder)
Cc1ccc(S(=O)(=O)Nc2cc3c(C(=O)Nc4ccccc4)c(C)oc3c3ccccc23)cc1	core dimer inh 50
Oc1nc(Nc2cccc(Cl)c2)sc1/C=C1\C=Nc2ccccc21	rCAG binder 55
COc1ccc(OC)c2sc(N(CCN(C)C)C(=O)/C=C/c3cccs3)nc12	ABHD5 PLIN5 PPI 22.1
CC1(C(=O)NS(=O)(=O)c2cccc(F)c2)CCN1C(=O)Cc1ccccc1Cl (centres undefined)	none (no result: core dimer inh)
CC(C)CCNC(=O)c1cc(-c2ccco2)nc2ccccc12	none
O=C(NC1CCCCC1)C1c2ccccc2OCC(=O)N1Cc1ccccn1 (centres undefined)	none (no result: core dimer inh)
COC(CNC(=O)C1CCCN1C(=O)OCc1ccccc1)OC (centres undefined)	none
COc1cc(/C=N/n2c(-c3ccc4c(c3)NC(=O)CO4)csc2=Nc2cccc(C)c2)ccc1O	NadD inh 34.6
C[C@H]1CN([C@@H](C)CO)S(=O)(=O)c2ccc(Br)cc2O[C@@H]1CN(C)C(=O)Cc1cccnc1	none (no result: core dimer inh)
CCCCNC(=O)C[C@@H]1C[C@@]2(C(=O)OCC)CCCC=C2N(Cc2ccccc2)C1=O	none (no result: NadD inh, core dimer inh)
Cc1nc2c(C(=O)NCCC3=CCCCC3)c[nH]n2c(=O)c1Cl	rCAG binder 71.4
CCN(CC)c1ccc(C=Nn2c(-c3cc(C)[nH]n3)n[nH]c2=S)cc1	none (no result: NadD inh, core dimer inh, ABHD5 PLIN5 PPI)
Oc1ccc(N=Nc2ccc3c(c2)OCCO3)c2cccnc12	none
CCOC(=O)CCS(=O)(=O)c1nc(-c2ccccc2)cc(C(F)(F)F)n1	ABHD5 PLIN5 PPI 58 (no result: rCAG binder)
C[C@H](CO)N1C[C@H](C)[C@H](CN(C)C(=O)Nc2ccc3c(c2)OCO3)OCc2cnnn2CCCC1=O	none (no result: NadD inh, core dimer inh, ABHD5 PLIN5 PPI)

Compound activity deposited in PubChem by several laboratories.
